Assay results reported in ChEMBL document CHEMBL5385869, “Novel 4-aminoquinolines: Synthesis, inhibition of the Mycobacterium tuberculosis enoyl-acyl carrier protein reductase, antitubercular activity, SAR, and preclinical evaluation” (Eur J Med Chem, 2023).
Values after ≈ are worked out from the molar mass of the structure shown. Active and inactive are the calls of the source. The rule behind the calls is not given here.

How the values were obtained:
[1] = target: T1, Enoyl-[acyl-carrier-protein] reductase [NADH] (Mycobacterium tuberculosis, UniProt P9WGR1); assay: Inhibition of Mycobacterium tuberculosis InhA-catalysed chemical reaction in presence of NADH measured for 1 min by UV/Visible spectrophotometry
T1 sequence (P9WGR1 whole entry): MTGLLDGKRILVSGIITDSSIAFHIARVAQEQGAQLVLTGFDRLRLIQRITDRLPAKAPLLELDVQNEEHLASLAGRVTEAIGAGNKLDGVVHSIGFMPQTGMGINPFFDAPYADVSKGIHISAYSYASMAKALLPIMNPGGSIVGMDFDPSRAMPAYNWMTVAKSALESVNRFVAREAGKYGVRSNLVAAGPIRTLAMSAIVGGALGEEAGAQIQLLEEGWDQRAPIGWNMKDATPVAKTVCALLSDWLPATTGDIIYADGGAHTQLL
Procedure, shortened: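 Recombinant MtInhA reaction at 25 °C in 100 mM Pipes pH 7.0, started by adding 2.2 μM enzyme and followed for 1 min. Substrate is DD-CoA, made from 2-trans-dodecenoic acid and CoA.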

[2] = system: Mycobacterium tuberculosis; assay: Antibacterial activity against pan-sensitive Mycobacterium tuberculosis H37Rv ATCC 27294 measured after 7 days by resazurin dye based assay; type: functional; details: H37Rv ATCC 27294, 168 h, time 7 day
Procedure, shortened: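 Resazurin reduction microplate assay (REMA) in Middlebrook 7H9 broth with 10% ADC and 5% DMSO. Compounds come from 2 mg/mL DMSO stocks and are 2-fold serially diluted, top concentration 0.08–40 μg/mL depending on solubility. MIC is the lowest concentration preventing the blue-to-pink colour change. Three independent experiments; the reported value is the modal or the highest value.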

[3] = target: T2, Enoyl-[acyl-carrier-protein] reductase [NADH] (Mycobacterium tuberculosis) (UniProt P9WGR1); assay: Binding affinity to Mycobacterium tuberculosis InhA assessed as gibbs free energy change at 250 uM in presence of NADH by fluorescence spectroscopy
T2 sequence (whole entry): T1 sequence (P9WGR1 whole entry)
Procedure, shortened: (§1)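 Titration of pre-formed MtInhA:NADH complex (2 mL of 3 μM enzyme with 20 μM NADH), adding microliter aliquots of 250 μM ligand stock with dilution kept ≤1%. Intrinsic fluorescence read at 295 nm excitation, 310–500 nm emission. Temperatures 15, 20, 25 and 30 °C. KD is fitted to a hyperbolic isotherm. ΔH°, ΔS° and ΔG° come from van't Hoff analysis of KD across temperatures.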

[4] = Selectivity index, ratio of CC50 for human HepG2 cells by neutral red uptake assay to MIC for pan-sensitive Mycobacterium tuberculosis H37Rv ATCC 27294; type: toxicity; details: read-out: Selectivity Index
[5] = target: T2, Enoyl-[acyl-carrier-protein] reductase [NADH] (Mycobacterium tuberculosis); assay: Time dependent inhibition of Mycobacterium tuberculosis InhA
[6] = Cytotoxicity against African green monkey Vero cells assessed as reduction in cell viability incubated for 72 hrs by neutral red uptake assay; type: toxicity, cell-based; details: chlorocebus sabaeus
Procedure, shortened: (§2)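 Cells grown in DMEM with 10% FBS. HepG2 seeded at 4 × 10³ and Vero at 2 × 10³ cells/well, 24 h before dosing. Compounds at 1, 5 and 20 μM in 1% DMSO for 72 h at 37 °C, 5% CO2. MTT readout: 5 mg/mL reagent for 4 h, absorbance at 595 nm. Neutral red readout: 25 μg/mL dye for 3 h, then acid-ethanol desorb. Viability is expressed relative to 1% DMSO controls.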

[7] = Selectivity index, ratio of CC50 for African green monkey Vero cells by MTT assay to MIC for pan-sensitive Mycobacterium tuberculosis H37Rv ATCC 27294; type: toxicity, cell-based; details: read-out: Selectivity Index
[8] = target: T1, Enoyl-[acyl-carrier-protein] reductase [NADH]; assay: Noncompetitive inhibition of Mycobacterium tuberculosis InhA using DD-CoA as substrate assessed as inhibition constant for enzyme-inhibitor binary complex in presence of varying concentrations of NADH by double reciprocal plot analysis
[9] = Cytotoxicity against human HepG2 cells assessed as reduction in cell viability incubated for 72 hrs by MTT assay; type: toxicity, cell-based; procedure, shortened: as §2
[10] = Selectivity index, ratio of CC50 for African green monkey Vero cells by neutral red uptake assay to MIC for pan-sensitive Mycobacterium tuberculosis H37Rv ATCC 27294; type: toxicity, cell-based; details: read-out: Selectivity Index
[11] = Selectivity index, ratio of CC50 for human HepG2 cells by MTT assay to MIC for pan-sensitive Mycobacterium tuberculosis H37Rv ATCC 27294; type: toxicity; details: read-out: Selectivity Index
[12] = Cytotoxicity against African green monkey Vero cells assessed as reduction in cell viability incubated for 72 hrs by MTT assay; type: toxicity, cell-based; details: chlorocebus sabaeus; procedure, shortened: as §2
[13] = target: T1, Enoyl-[acyl-carrier-protein] reductase [NADH]; assay: Noncompetitive inhibition of Mycobacterium tuberculosis InhA using DD-CoA as substrate assessed as inhibition constant for enzyme-substrate-inhibitor ternary complex in presence of varying concentrations of NADH by double reciprocal plot analysis
[14] = target: T2, Enoyl-[acyl-carrier-protein] reductase [NADH] (Mycobacterium tuberculosis); assay: Binding affinity to Mycobacterium tuberculosis InhA assessed as change in enthalpy at 250 uM in presence of NADH by fluorescence spectroscopy
[15] = target: T1, Enoyl-[acyl-carrier-protein] reductase [NADH]; assay: Competitive inhibition of Mycobacterium tuberculosis InhA using varying concentrations of DD-CoA as substrate assessed as inhibition constant for enzyme-inhibitor binary complex in presence of NADH by Lineweaver-Burk plot analysis
Procedure, shortened: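 Steady-state kinetics with recombinant MtInhA in 100 mM Pipes pH 7.0 at 25 °C. NADH fixed at 60 μM, DD-CoA varied 15–135 μM, inhibitor at fixed-varied levels of 0.2–4 μM. Kis is fitted to the competitive inhibition equation.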

[16] = target: T1, Enoyl-[acyl-carrier-protein] reductase [NADH]; assay: Binding affinity to Mycobacterium tuberculosis InhA assessed as dissociation constant at 250 uM at 25 degreeC in presence of NADH by fluorescence spectroscopy; procedure, shortened: as §1
[17] = Cytotoxicity against human HepG2 cells assessed as reduction in cell viability incubated for 72 hrs by neutral red uptake assay; type: toxicity, cell-based; procedure, shortened: as §2
[18] = target: T2, Enoyl-[acyl-carrier-protein] reductase [NADH] (Mycobacterium tuberculosis); assay: Binding affinity to Mycobacterium tuberculosis InhA assessed as change in entropy at 250 uM in presence of NADH by fluorescence spectroscopy
[19] = system: Mycobacterium tuberculosis; assay: Antibacterial activity against Mycobacterium tuberculosis H37Rv ATCC 27294 infected in CF-1 mouse assessed as reversal of bacterial growth in spleen at 300 uM/kg, po administered daily for 14 days starting from 7 days post infection; type: functional, organism-based; details: time 14.0 day
Procedure, shortened: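 Mice treated by gavage from 7 days post-infection for 14 days, daily, at 300 or 450 μM/kg. Lungs and spleen homogenized in saline and plated for CFU. Comparisons are against vehicle and early-control groups.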

Cc1cc(Nc2ccc(N3CCCCC3)cc2)c2cc(F)ccc2n1
IC50 [1]: 38.3 µM | MIC [2]: 14.9 µM (≈ 5 µg/mL)

CCc1cc(Nc2ccc(N3CCCCC3)cc2)c2cc(Cl)ccc2n1
IC50 [1]: 2.9 µM | MIC [2]: 1.7 µM (≈ 0.622 µg/mL)

Cc1cc(Nc2ccc(N3CCCCC3)cc2)c2cc(C(C)C)ccc2n1
IC50 [1]: 8.2 µM | MIC [2]: 6.9 µM (≈ 2.48 µg/mL)

CCOC(=O)c1ccc2nc(C)cc(Nc3ccc(-n4cccn4)cc3)c2c1
IC50 [1]: 8 µM | MIC [2]: > 6.7 µM

CCOC(=O)c1ccc2nc(C)cc(Nc3ccc(CC)cc3)c2c1
IC50 [1]: 41.3 µM | MIC [2]: 29.9 µM (≈ 10 µg/mL)

CCOc1ccc2nc(C)cc(Nc3ccc(N4CCCCC4)cc3)c2c1
IC50 [1]: 9.5 µM | MIC [2]: 6.9 µM (≈ 2.49 µg/mL)

COc1ccc2nc(C)cc(Nc3ccc(N4CCCCC4)cc3)c2c1
IC50 [1]: 4.7 µM | MIC [2]: 3.6 µM (≈ 1.25 µg/mL)

Cc1cc(Nc2ccc(N3CCCCC3)cc2)c2cc(N(C)C)ccc2n1
IC50 [1]: 20 µM | MIC [2]: 6.9 µM (≈ 2.49 µg/mL)

Cc1cc(Nc2ccc(N3CCC(C)CC3)cc2)c2cc(Br)ccc2n1
deltaG [3]: -8 kcal/mol | selectivity ratio [4]: 17.4 | TDI [5]: inactive | CC50 at 72 h [6]: 6.2 µM | IC50 [1]: 1.4 µM | selectivity ratio [7]: 13.8 | Ki [8]: 0.72 µM | CC50 at 72 h [9]: 5.3 µM | selectivity ratio [10]: 8.9 | selectivity ratio [11]: 7.6 | CC50 at 72 h [12]: 9.7 µM | Ki [13]: 0.69 µM | deltaH [14]: -5.6 kcal/mol | Ki [15]: 0.79 µM | Kd [16]: 1.25 µM | CC50 at 72 h [17]: 12.2 µM | MIC [2]: 0.7 µM (≈ 0.287 µg/mL) | deltaS [18]: 8.3 cal/mol/K

Cc1cc(Nc2ccc(-n3cccn3)cc2)c2cc(Br)ccc2n1
IC50 [1]: 4.85 µM | MIC [2]: 3.3 µM (≈ 1.25 µg/mL)

CCOC(=O)c1ccc2nc(C)cc(Nc3ccc(CN4CCCCC4)cc3)c2c1
IC50 [1]: > 50 µM | MIC [2]: 49.6 µM (≈ 20 µg/mL)

CCOC(=O)c1ccc2nc(C)cc(Nc3ccc(C(=O)N4CCCC4)cc3)c2c1
IC50 [1]: 44.5 µM | MIC [2]: > 49.6 µM

Cc1cc(Nc2ccc(N3CCCC3CO)cc2)c2cc(Br)ccc2n1 (stereo not given)
IC50 [1]: > 50 µM | MIC [2]: 12.1 µM (≈ 4.99 µg/mL)

CCOC(=O)c1ccc2nc(C)cc(Nc3ccc(N4CCN(Cc5ccccc5)CC4)cc3)c2c1
IC50 [1]: 26.2 µM | MIC [2]: 10.4 µM (≈ 5 µg/mL)

CCOC(=O)c1ccc2nc(C)cc(Nc3ccc(N4CCCC4)cc3)c2c1
IC50 [1]: 21.7 µM | MIC [2]: 13.3 µM (≈ 4.99 µg/mL)

CC[C@@H](CO)NCCN[C@@H](CC)CO
Activity [19]: inactive

CCc1cc(Nc2ccc(N3CCCCC3)cc2)c2cc(Br)ccc2n1
IC50 [1]: 1.54 µM | MIC [2]: 0.75 µM (≈ 0.308 µg/mL)

Cc1ccc2nc(C)cc(Nc3ccc(N4CCCCC4)cc3)c2c1
IC50 [1]: 17.2 µM | MIC [2]: 7.5 µM (≈ 2.49 µg/mL)

CCOC(=O)c1ccc2nc(C)cc(Nc3ccc(N4CCOCC4)cc3)c2c1
IC50 [1]: 19.5 µM | MIC [2]: 51.1 µM (≈ 20 µg/mL)

CO[C@H]1/C=C/O[C@@]2(C)Oc3c(C)c(O)c4c(O)c(c(/C=N/N5CCN(C)CC5)c(O)c4c3C2=O)NC(=O)/C(C)=C\C=C\[C@H](C)[C@H](O)[C@@H](C)[C@@H](O)[C@@H](C)[C@H](OC(C)=O)[C@@H]1C [RIFAMPIN]
MIC [2]: 0.05 µM (≈ 0.0411 µg/mL)

CCOC(=O)c1ccc2nc(C)cc(Nc3ccc(N4CCC(C)CC4)cc3)c2c1
IC50 [1]: 10.9 µM | MIC [2]: 6.2 µM (≈ 2.5 µg/mL)

CCOC(=O)c1ccc2nc(C)cc(Nc3ccc(-n4cnc5ccccc54)cc3)c2c1
IC50 [1]: 42.1 µM | MIC [2]: > 47.3 µM

Cc1cc(Nc2ccc(N3CCCCC3)cc2)c2cc(C#N)ccc2n1
IC50 [1]: 19.6 µM | MIC [2]: 14.6 µM (≈ 5 µg/mL)

CCOC(=O)c1ccc2nc(C)cc(Nc3ccc(N4CCSCC4)cc3)c2c1
IC50 [1]: > 50 µM | MIC [2]: > 12.3 µM

Cc1cc(Nc2ccc(N3CCC(c4ccccc4)CC3)cc2)c2cc(Br)ccc2n1
IC50 [1]: > 50 µM | MIC [2]: 1.33 µM (≈ 0.628 µg/mL)

CCCc1ccc(Nc2cc(C)nc3ccc(C(=O)OCC)cc23)cc1
IC50 [1]: 19.6 µM | MIC [2]: 14.3 µM (≈ 4.98 µg/mL)

CCCCc1ccc(Nc2cc(C)nc3ccc(C(=O)OCC)cc23)cc1
IC50 [1]: 11.2 µM | MIC [2]: 6.9 µM (≈ 2.5 µg/mL)

Cc1cc(Nc2ccc(N3CCCCC3)cc2)c2cc([N+](=O)[O-])ccc2n1
IC50 [1]: 18.6 µM | MIC [2]: 6.9 µM (≈ 2.5 µg/mL)
